Screens from PubChem.
The full list was thinned out, with hits kept by preference.
HCT116 PTEN-null – PTEN-deleted cell growth suppression; HCT116 PTEN-null viability, CellTiter-Glo, 60 h; hits give low values; viability, % at 10 µM; actives 1.2% (n = 140,000); AID 827;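 active = viability at or below a set limit, 4 SD under the median of all tested compounds, cut at about 3.7% in these data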;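 note: PTEN knockout HCT116 line with beta catenin targeted HCT116 as companion control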
Lung fibro prol – blocks proliferation of human lung fibroblasts | viability, % at 10 µM | LL 47 human lung fibroblast viability, ATP luminescence; hits give low values | actives 1.1% (n = 85,000);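 active = viability at or below 50% in the single dose screen; inactive = viability above 50%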;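 note: compound exposure lasted 72 h before the ATP readout; 100% = median luminescence of untreated cell-only wells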
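Times – overnight cell rest, 72 h compound treatment at 37 °C · Test system – human lung fibroblast line LL 47, low passage · Amount – 1,150 cells in each well · Controls – cell-only wells, no compound · Doses – 0.1% DMSO in all compound wells · Measured by – CellTiter-Glo luminescence · Buffer or medium – IMEM plus 15% FBS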
PTK2B oligo ant – blocks oligomerization of human Pyk2 in cells | Q14289 | Q293 cells, Pyk2 FERM NanoBiT luminescence; hits give low values | z-score (the deposit names both 25 µM and 10 µM) | actives 0.83% (n = 99,000);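 active = Z-score of -3 or lower, scaled per plate to the spread of control and sample wells; inactive = z-score above -3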;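 note: negative z-score means lost luminescence so less FERM oligomerization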
Target sequence (Q14289 whole entry, looked up): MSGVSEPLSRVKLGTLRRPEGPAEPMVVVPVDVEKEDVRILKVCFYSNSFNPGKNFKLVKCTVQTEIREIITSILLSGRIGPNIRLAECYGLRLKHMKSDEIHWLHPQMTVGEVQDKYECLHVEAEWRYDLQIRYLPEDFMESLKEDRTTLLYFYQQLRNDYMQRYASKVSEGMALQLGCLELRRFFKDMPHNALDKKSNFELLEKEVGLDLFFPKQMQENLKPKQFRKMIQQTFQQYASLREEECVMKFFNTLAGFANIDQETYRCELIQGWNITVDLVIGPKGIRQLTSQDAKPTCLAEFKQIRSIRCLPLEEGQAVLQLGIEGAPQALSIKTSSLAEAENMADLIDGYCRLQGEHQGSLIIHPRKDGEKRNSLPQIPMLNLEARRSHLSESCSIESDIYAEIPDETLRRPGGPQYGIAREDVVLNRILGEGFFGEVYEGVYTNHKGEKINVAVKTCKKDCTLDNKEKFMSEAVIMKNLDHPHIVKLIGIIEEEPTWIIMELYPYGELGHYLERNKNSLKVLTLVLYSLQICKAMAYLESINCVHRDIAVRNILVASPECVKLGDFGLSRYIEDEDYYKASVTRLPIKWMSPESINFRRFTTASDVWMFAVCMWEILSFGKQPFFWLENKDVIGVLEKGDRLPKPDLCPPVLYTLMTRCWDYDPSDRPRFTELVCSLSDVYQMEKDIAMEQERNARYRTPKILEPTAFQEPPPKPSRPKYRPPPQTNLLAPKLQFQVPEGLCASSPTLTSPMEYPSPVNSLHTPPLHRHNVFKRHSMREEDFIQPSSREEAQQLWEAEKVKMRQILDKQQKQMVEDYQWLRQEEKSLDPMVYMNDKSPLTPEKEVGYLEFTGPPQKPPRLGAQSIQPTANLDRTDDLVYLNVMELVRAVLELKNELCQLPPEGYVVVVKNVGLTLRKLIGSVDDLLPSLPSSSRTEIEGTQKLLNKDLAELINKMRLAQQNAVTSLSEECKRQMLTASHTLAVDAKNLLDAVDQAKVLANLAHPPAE
HUVEC prolif 384 – blocks proliferation of human endothelial cells | HUVEC proliferation, CellTiter-Glo luminescence, 72 h; hits give low values | viability, % at 10 µM (by protocol) | actives 1.1% (n = 86,000);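 active = viability at or below 30%; inactive = viability above 30%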;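 note: 100% = median luminescence of DMSO-only cell control wells on each plate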
HCT116 bCat-KO – beta-catenin-lacking colon tumor cell growth suppression | viability, % at 10 µM | HCT116 beta-catenin knockout viability, CellTiter-Glo, 60 h; hits give low values | actives 1.5% (n = 140,000);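 active = viability at or under a set limit, the compound median less 4 SD, cut at about 6% in these data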;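 note: 0% = Hyamine 1622 control at 20 µM and 100% = untreated cell control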
H69AR inhibit – blocks growth of human H69AR lung tumor cells; H69AR lung tumor viability, ATP luminescence, 72 h; hits give low values; viability, % at 10 µM; actives 6% (n = 85,000); AID 598;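 active = viability at or below 40%; inactive = viability above 40%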;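 note: multidrug resistant small cell line overexpressing MRP-1 efflux transporter; 100% = mean luminescence of untreated control wells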
* marks the source's active call; other numbers are inactive results.

COC(=O)c1sc(N)c(C(=O)OC)c1COC(=O)CCNS(=O)(=O)c1ccc(C)cc1 was read as HCT116 PTEN-null 77 and HCT116 bCat-KO 91.
`Cc1ccc2cc(CN(CCN3CCCC3)C(=O)Nc3ccc(F)cc3)c(=O)[nH]c2c1C` gave HCT116 PTEN-null 20, Lung fibro prol 85, PTK2B oligo ant -0.19, HUVEC prolif 384 66, HCT116 bCat-KO 21 and H69AR inhibit 38*.
`COC(=O)[C@@]1(Cc2ccc(OC)cc2)[C@H]2c3cc(C(=O)N4CCCC4)n(Cc4ccc(C)o4)c3C[C@H]2CN1C(=O)c1ccccc1` gave HCT116 PTEN-null 12 and HCT116 bCat-KO 16.
For CCOC(=O)N1CCC(c2cc(=O)n3[nH]c(C)c(-c4ccc(F)cc4)c3n2)CC1 the results were HCT116 PTEN-null 46, Lung fibro prol 84, HUVEC prolif 384 6.4*, HCT116 bCat-KO 25 and H69AR inhibit 96.
`O=C(/C=C/c1cn(CC(O)CN2CCCCCC2)c2ccccc12)c1cccs1` (stereo not drawn) gave HCT116 PTEN-null 1.9* and HCT116 bCat-KO 1.2*.
CC1(C)CC(=O)c2cc(C(=O)NCc3ccco3)c(=O)n(-c3ccccc3)c2C1 was read as HCT116 PTEN-null 91, Lung fibro prol 94, PTK2B oligo ant -0.09, HUVEC prolif 384 78, HCT116 bCat-KO 92 and H69AR inhibit 30*.
CCOc1ccc(C2/C(=C(\O)c3c(C)[nH]c(C(=O)OC)c3C)C(=O)C(=O)N2CCN(C)C)cc1 (stereo not drawn) was read as HCT116 PTEN-null 0.7*, Lung fibro prol 90, PTK2B oligo ant 0.61, HUVEC prolif 384 105, HCT116 bCat-KO 0.7* and H69AR inhibit 92.
For CCC(Sc1nnc2c3ccccc3n(CC)c2n1)C(=O)Nc1sc2c(c1C#N)CCCC2 (stereo not drawn) the results were HCT116 PTEN-null 1.4*, PTK2B oligo ant -0.62 and HCT116 bCat-KO 1.4*.
CC(=O)N1CCc2c(sc(NC(=O)CN3C(=O)CCC3=O)c2C(N)=O)C1 was read as HCT116 PTEN-null 93, Lung fibro prol 113, HUVEC prolif 384 105, HCT116 bCat-KO 90 and H69AR inhibit 94.
For COc1ccc(CC(=O)Nc2ccc(-c3noc(-c4cccc(OC)c4)n3)cc2)cc1 the results were HCT116 PTEN-null 17, Lung fibro prol 88, PTK2B oligo ant 0.91, HUVEC prolif 384 106, HCT116 bCat-KO 28 and H69AR inhibit 70.
COc1ccc(C(c2nnnn2Cc2ccccc2)N2CCN(c3nc4ccccc4s3)CC2)cc1 (stereo not drawn) was read as HCT116 PTEN-null 63, Lung fibro prol 102, PTK2B oligo ant -4.1*, HUVEC prolif 384 109, HCT116 bCat-KO 69 and H69AR inhibit 75.
`Cc1cc(NC(=O)c2ccc3c(c2)OCCO3)no1` gave HCT116 PTEN-null 72, Lung fibro prol 96, PTK2B oligo ant 0.29, HUVEC prolif 384 85, HCT116 bCat-KO 79 and H69AR inhibit 34*.
`CCCCC(=O)Nc1c(C)cc(C)cc1Cl` gave HCT116 PTEN-null 90, Lung fibro prol 110, PTK2B oligo ant -0.31, HUVEC prolif 384 98, HCT116 bCat-KO 87 and H69AR inhibit 96.
Fc1ccc(C2=Nn3c(Cc4ccccc4F)nnc3SC2)cc1 was read as HCT116 PTEN-null 90, Lung fibro prol 93, PTK2B oligo ant 0.39, HUVEC prolif 384 101, HCT116 bCat-KO 98 and H69AR inhibit 91.
For CCOC(=O)COC(=O)c1ccc(Oc2cc(C)nc(SC)n2)cc1 the results were HCT116 PTEN-null 102, Lung fibro prol 100, PTK2B oligo ant 0.16, HUVEC prolif 384 97, HCT116 bCat-KO 85 and H69AR inhibit 95.
For COc1cc(NC(=O)c2cc3c(C)nc4ccccc4c3o2)cc(OC)c1OC the results were HCT116 PTEN-null 62, Lung fibro prol 88, HUVEC prolif 384 52, HCT116 bCat-KO 75 and H69AR inhibit 35*.
For COc1cccc(NC(=O)CN2C(=O)COc3ccc(Cl)cc32)c1 the results were HCT116 PTEN-null 77, Lung fibro prol 100, HUVEC prolif 384 94, HCT116 bCat-KO 84 and H69AR inhibit 107.
For CC(=O)Oc1oc(-c2ccccc2)nc1C=Nc1ccccc1 the results were HCT116 PTEN-null 98, Lung fibro prol 103, PTK2B oligo ant 0.39, HUVEC prolif 384 84, HCT116 bCat-KO 99 and H69AR inhibit 90.
`O=C(NNc1nc2ccc(Cl)cc2s1)c1cc(-c2cccs2)nc2ccccc12` gave HCT116 PTEN-null 3.7* and HCT116 bCat-KO 4.2*.
Screening Cc1ccc(C(=O)O/N=C(\N)c2cccnc2)cc1[N+](=O)[O-] returned HCT116 PTEN-null 99 and HCT116 bCat-KO 100.
For Cc1ccccc1NS(=O)(=O)c1cc(C(=O)Nc2cccc(N(C)S(C)(=O)=O)c2)ccc1C the results were HCT116 PTEN-null 76, PTK2B oligo ant -3* and HCT116 bCat-KO 78.
For O=C(NCC1OCCc2ccccc21)c1ccc(NC(=O)c2ccccc2Cl)cc1 (stereo not drawn) the results were HCT116 PTEN-null 83 and HCT116 bCat-KO 75.
Screening CCOc1ccc2[nH]c(=O)c(CN(Cc3cccs3)Cc3nnnn3C(C)(C)C)cc2c1 returned HCT116 PTEN-null 23, Lung fibro prol 67, PTK2B oligo ant 0.02, HUVEC prolif 384 69, HCT116 bCat-KO 33 and H69AR inhibit 7.3*.
COc1ccc(CCNC(=O)c2ccc(NS(=O)(=O)c3c(C)noc3C)cc2)cc1OC was read as HCT116 PTEN-null 100, PTK2B oligo ant 0.3 and HCT116 bCat-KO 99.
For CN(C)c1ccc(N/C=C/C(=O)c2ccc(F)cc2)cc1 the results were HCT116 PTEN-null 44, Lung fibro prol 99, PTK2B oligo ant -0.41, HUVEC prolif 384 48, HCT116 bCat-KO 39 and H69AR inhibit 35*.
`COC(=O)c1cc(=O)n(-c2ccc(F)cc2)c(=Nc2ccc(F)cc2)s1` gave HCT116 PTEN-null 4 and HCT116 bCat-KO 10.
`CC1=CC(=O)C(C(C)C)=C/C1=N/OC(=O)c1cccc([N+](=O)[O-])c1` gave HCT116 PTEN-null 60, Lung fibro prol 87, PTK2B oligo ant 0.37, HUVEC prolif 384 104, HCT116 bCat-KO 51 and H69AR inhibit 33*.
`C(=N\Nc1ncnc2sc3c(c12)CCC3)/c1cccs1` gave HCT116 PTEN-null 2.5*, PTK2B oligo ant 2.1 and HCT116 bCat-KO 2.1*.
`NC(=O)C1CCN(c2nc(C3CC3)nc3c2nnn3Cc2ccccc2)CC1` gave HCT116 PTEN-null 110, Lung fibro prol 94, PTK2B oligo ant -1.5, HUVEC prolif 384 93, HCT116 bCat-KO 102 and H69AR inhibit 78.
`CCCCn1c(SCC(=O)c2ccc(OC)cc2OC)nc2cc(S(N)(=O)=O)ccc21` gave HCT116 PTEN-null 94, Lung fibro prol 102, PTK2B oligo ant 0.06, HUVEC prolif 384 113, HCT116 bCat-KO 87 and H69AR inhibit 73.
CCCCN(Cc1ccccc1)C(=O)C1CCN(S(=O)(=O)c2c(C)noc2C)CC1 was read as HCT116 PTEN-null 92, Lung fibro prol 92, PTK2B oligo ant 0.28, HUVEC prolif 384 44, HCT116 bCat-KO 97 and H69AR inhibit 81.
For O=c1oc2ccccc2n1CCn1c2ccccc2c2nc3ccccc3nc21 the results were HCT116 PTEN-null 87, Lung fibro prol 93, PTK2B oligo ant -3.1*, HUVEC prolif 384 48, HCT116 bCat-KO 86 and H69AR inhibit 43.
